Results taken from ChEMBL document CHEMBL5131497, “Design, Synthesis, and Characterization of TNP-2198, a Dual-Targeted Rifamycin-Nitroimidazole Conjugate with Potent Activity against Microaerophilic and Anaerobic Bacterial Pathogens” (J Med Chem, 2022).
In brackets after ≈: the same amount, converted by molar mass.

Experiments:
Format in all cases: functional
Staphylococcus aureus = assay: Antibacterial activity against Staphylococcus aureus ATCC 29213
Clostridioides difficile [1] = assay: Antibacterial activity against Clostridioides difficile ATCC 9689
Helicobacter pylori [2] = assay: Antibacterial activity against Helicobacter pylori ATCC 700392
How it was run: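 Agar dilution per CLSI. Wild-type H. pylori ATCC 700392 (CB1531). Drugs prepared from 100× stocks as 2-fold dilutions in Mueller–Hinton agar with aged (≥2 weeks) sheep blood (5% v/v). Combinations were at 1:1 molar ratio. MIC read after 5 days at 35 °C under microaerobic atmosphere from a campylobacter gas-generating system.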

Helicobacter pylori [3] = assay: Antibacterial activity against rifampicin resistant Helicobacter pylori harboring rpoBL525I/D530N mutant
Clostridioides difficile [4] = assay: Antibacterial activity against rifampicin-resistant Clostridioides difficile harboring rpoBQ489K mutant
Clostridioides difficile [5] = assay: Antibacterial activity against Clostridioides difficile BAA 1382

SMILES	MIC (Staphylococcus aureus) [µg/mL]	MIC (Clostridioides difficile [1]) [µg/mL]	MIC (Helicobacter pylori [2]) [µg/mL]	MIC (Helicobacter pylori [3]) [µg/mL]	MIC (Clostridioides difficile [4]) [µg/mL]	MIC (Clostridioides difficile [5]) [µg/mL]
C[C@]1(COc2ccc(N3CCC(Oc4ccc(OC(F)(F)F)cc4)CC3)cc2)Cn2cc([N+](=O)[O-])nc2O1	> 32	> 16	2 (≈ 3.74 µM)	–	–	–
CO[C@H]1/C=C/O[C@@]2(C)Oc3c(C)c(O)c4c(=O)c(c5oc6cc(N7CCN(CCn8c([N+](=O)[O-])cnc8C)CC7)cc(O)c6nc-5c4c3C2=O)NC(=O)/C(C)=C\C=C\[C@H](C)[C@H](O)[C@@H](C)[C@@H](O)[C@@H](C)[C@H](OC(C)=O)[C@@H]1C	< 0.03	0.002 (≈ 0.00193 µM)	0.004 (≈ 0.00385 µM)	0.5 (≈ 0.482 µM)	2 (≈ 1.93 µM)	0.001 (≈ 0.000963 µM)
CO[C@H]1/C=C/O[C@@]2(C)Oc3c(C)c(O)c4c(O)c(c(/C=N/N5CCN(CCn6c([N+](=O)[O-])cnc6C)CC5)c(O)c4c3C2=O)NC(=O)/C(C)=C\C=C\[C@H](C)[C@H](O)[C@@H](C)[C@@H](O)[C@@H](C)[C@H](OC(C)=O)[C@@H]1C	0.03 (≈ 0.0312 µM)	0.002 (≈ 0.00208 µM)	0.25 (≈ 0.26 µM)	2 (≈ 2.08 µM)	2 (≈ 2.08 µM)	0.0005 (≈ 0.00052 µM)
CO[C@H]1/C=C/O[C@@]2(C)Oc3c(C)c(O)c4c(O)c(c(N5CCN(CC6(C)Cn7cc([N+](=O)[O-])nc7O6)CC5)c(O)c4c3C2=O)NC(=O)/C(C)=C\C=C\[C@H](C)[C@H](O)[C@@H](C)[C@@H](O)[C@@H](C)[C@H](OC(C)=O)[C@@H]1C (some centres undefined)	0.008 (≈ 0.00831 µM)	0.001 (≈ 0.00104 µM)	0.25 (≈ 0.26 µM)	–	–	–
CO[C@H]1/C=C/O[C@@]2(C)Oc3c(C)c(O)c4c(=O)c(c5oc6cc(N7CCN(c8ccc(OCC9(C)Cn%10cc([N+](=O)[O-])nc%10O9)cc8)CC7)cc(O)c6nc-5c4c3C2=O)NC(=O)/C(C)=C\C=C\[C@H](C)[C@H](O)[C@@H](C)[C@@H](O)[C@@H](C)[C@H](OC(C)=O)[C@@H]1C (some centres undefined)	< 0.008	0.03 (≈ 0.0259 µM)	0.06 (≈ 0.0518 µM)	–	–	–
CO[C@H]1/C=C/O[C@@]2(C)Oc3c(C)c(O)c4c(O)c(c(N5CCN(Cc6ccc(OCC7Cn8cc([N+](=O)[O-])nc8O7)cc6)CC5)c(O)c4c3C2=O)NC(=O)/C(C)=C\C=C\[C@H](C)[C@H](O)[C@@H](C)[C@@H](O)[C@@H](C)[C@H](OC(C)=O)[C@@H]1C (some centres undefined)	< 0.004	–	0.25 (≈ 0.237 µM)	–	–	–
CO[C@H]1/C=C/O[C@@]2(C)Oc3c(C)c(O)c4c(O)c(c(N5CCN(CCn6c([N+](=O)[O-])cnc6C)CC5)c(O)c4c3C2=O)NC(=O)/C(C)=C\C=C\[C@H](C)[C@H](O)[C@@H](C)[C@@H](O)[C@@H](C)[C@H](OC(C)=O)[C@@H]1C	< 0.015	0.00025 (≈ 0.000267 µM)	0.06 (≈ 0.0642 µM)	–	–	0.00025 (≈ 0.000267 µM)
CO[C@H]1/C=C/O[C@@]2(C)Oc3c(C)c(O)c4c(c3C2=O)C2=NC3(CCN(CC5Cn6cc([N+](=O)[O-])nc6O5)CC3)NC2=C(NC(=O)/C(C)=C\C=C\[C@H](C)[C@H](O)[C@@H](C)[C@@H](O)[C@@H](C)[C@H](OC(C)=O)[C@@H]1C)C4=O (some centres undefined)	0.015 (≈ 0.0157 µM)	–	0.06 (≈ 0.0626 µM)	–	–	–
CO[C@H]1/C=C/O[C@@]2(C)Oc3c(C)c(O)c4c(O)c(c5c(nc6ccc(CCC(=O)N7CCN(CCn8c([N+](=O)[O-])cnc8C)CC7)cn65)c4c3C2=O)NC(=O)/C(C)=C\C=C\[C@H](C)[C@H](O)[C@@H](C)[C@@H](O)[C@@H](C)[C@H](OC(C)=O)[C@@H]1C	–	0.004 (≈ 0.00376 µM)	1 (≈ 0.939 µM)	> 8	4 (≈ 3.76 µM)	0.004 (≈ 0.00376 µM)
CO[C@H]1/C=C/O[C@@]2(C)Oc3c(C)c(O)c4c(O)c(c(N5CCN(Cc6ccc(CO[C@@H]7COc8nc([N+](=O)[O-])cn8C7)cc6)CC5)c(O)c4c3C2=O)NC(=O)/C(C)=C\C=C\[C@H](C)[C@H](O)[C@@H](C)[C@@H](O)[C@@H](C)[C@H](OC(C)=O)[C@@H]1C	< 0.008	0.008 (≈ 0.00748 µM)	0.5 (≈ 0.468 µM)	–	–	–
CO[C@H]1/C=C/O[C@@]2(C)Oc3c(C)c(O)c4c(O)c(c(N5CCN(C(=O)CO[C@@H]6COc7nc([N+](=O)[O-])cn7C6)CC5)c(O)c4c3C2=O)NC(=O)/C(C)=C\C=C\[C@H](C)[C@H](O)[C@@H](C)[C@@H](O)[C@@H](C)[C@H](OC(C)=O)[C@@H]1C	2 (≈ 1.99 µM)	–	4 (≈ 3.97 µM)	–	–	–
